# Results from different studies.
# Protocols differ between the studies behind these lines.
# Target: Serine/threonine-protein kinase PLK4 (PLK4, Homo sapiens, UniProt O00444)
# Sequence (O00444 1-970, as in one of the studies): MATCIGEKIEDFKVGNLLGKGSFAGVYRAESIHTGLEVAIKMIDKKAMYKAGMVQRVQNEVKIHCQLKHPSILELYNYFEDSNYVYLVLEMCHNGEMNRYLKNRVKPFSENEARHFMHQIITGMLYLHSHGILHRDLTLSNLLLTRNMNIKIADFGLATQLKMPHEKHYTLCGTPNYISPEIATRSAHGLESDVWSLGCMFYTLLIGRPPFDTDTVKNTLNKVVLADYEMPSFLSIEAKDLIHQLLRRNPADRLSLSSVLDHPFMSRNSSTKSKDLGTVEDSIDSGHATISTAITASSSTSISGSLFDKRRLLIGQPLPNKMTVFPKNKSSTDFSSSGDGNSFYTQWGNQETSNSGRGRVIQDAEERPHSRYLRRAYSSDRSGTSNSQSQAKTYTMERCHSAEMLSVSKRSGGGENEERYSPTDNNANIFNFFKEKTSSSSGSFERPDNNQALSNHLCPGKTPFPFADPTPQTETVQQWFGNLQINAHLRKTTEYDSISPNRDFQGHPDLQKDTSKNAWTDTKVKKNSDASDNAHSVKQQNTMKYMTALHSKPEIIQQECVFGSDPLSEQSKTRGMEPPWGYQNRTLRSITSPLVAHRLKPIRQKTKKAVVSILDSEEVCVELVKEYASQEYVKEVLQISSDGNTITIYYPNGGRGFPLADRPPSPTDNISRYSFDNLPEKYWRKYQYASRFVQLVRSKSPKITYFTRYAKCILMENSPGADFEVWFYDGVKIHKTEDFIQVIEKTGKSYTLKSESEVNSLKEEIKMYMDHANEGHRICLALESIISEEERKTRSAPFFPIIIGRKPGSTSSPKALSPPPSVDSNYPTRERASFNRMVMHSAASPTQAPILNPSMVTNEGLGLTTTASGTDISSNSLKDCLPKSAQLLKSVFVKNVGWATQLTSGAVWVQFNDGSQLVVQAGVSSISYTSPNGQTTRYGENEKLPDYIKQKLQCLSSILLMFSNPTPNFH
Compound,test,conditions,remaining binding
CCCCN(CCCC)C(=O)CN1C[C@H](c2cc(OC)c3c(c2)OCO3)[C@@H](C(=O)O)[C@@H]1CC(C)(C)CCC,"cell-free assay, competition with immobilised ligand",1 µM,100%
CC(C)(C)c1ccc(-c2nc(CBr)nn2-c2cccc(O)c2)cc1,"cell-free assay, competition with immobilised ligand",10 µM,88%
CNC(=O)c1ccc(Nc2ncc(C(F)(F)F)c(NCc3nccnc3N(C)S(C)(=O)=O)n2)cc1,"cell-free assay, competition with immobilised ligand",0.1 µM,79%
C[C@@H]1CN(c2ccc3ncc(-c4ccc5[nH]nc(C6CC6)c5c4)n3n2)C[C@H](C)O1,"binding, competition with immobilised ligand",0.5 µM,90%
CCN1CCN(Cc2ccc(C(=O)Nc3ccc(C)c(Oc4ccc5c(c4)CC(=O)N5)c3)cc2C(F)(F)F)CC1,"binding, competition with immobilised ligand",1 µM,100%
COc1cnc(Nc2cccc(S(N)(=O)=O)c2)nc1N1CCN(c2ccccc2)C(=O)C1,"binding, competition with immobilised ligand",1 µM,96%
CN(C)c1ncc(F)c(-c2cnn3ncccc23)n1,binding,1 µM,100%
O=C(c1ccc(Nc2nccc(-c3cc4ccccc4s3)n2)cc1)N1CCC(N2CCCC2)CC1,"binding, competition with immobilised ligand",1 µM,56%
c1cncc(-c2cccc(Nc3nccc(NC4CCCCC4)n3)c2)c1,"binding, competition with immobilised ligand",10 µM,34%
N#CC1(c2ccccn2)CCN(Cc2cc(C(=O)N3CCCC3)c(=O)n3ccccc23)CC1,"cell-free assay, competition with immobilised ligand",1 µM,87%
F[C@@H]1CCN(c2nccc(-c3cnn4ncccc34)n2)C1,binding,1 µM,100%
CN1CCN(c2cnc3c(C4CCN(C(=O)c5ccc(OC(F)(F)F)cc5N)CC4)ncnc3c2)CC1,"cell-free assay, competition with immobilised ligand",1 µM,83%
C[C@H]1CCN(c2nccc(-c3cnn4ncccc34)n2)C1,binding,1 µM,99%
COc1cc(C(=O)N2CCC(N3CCN(C)CC3)CC2)ccc1Nc1ncc2c(n1)N(C)c1ccccc1C(=O)N2C,"binding, competition with immobilised ligand",10 µM,0%
O=C(NCCCN1CCOCC1)c1ccc(Nc2ncc(Cl)c(-c3ccc(Cl)s3)n2)cc1,"binding, competition with immobilised ligand",1 µM,38%
c1cnn2ncc(-c3ccnc(N4CCC45COC5)n3)c2c1,binding,1 µM,79%
CC(=O)Nc1c(C(C)=O)c(=O)n(C)c2nc(-c3ccc(Cl)cc3Cl)c(-c3ccc(Cl)cc3)cc12,"cell-free assay, competition with immobilised ligand",1 µM,100%
CN(C)c1nccc(-c2cnc3ncccn23)n1,binding,1 µM,68%
O=C(NCC1CCOCC1)c1n[nH]cc1NC(=O)c1c(F)cccc1F,"binding, competition with immobilised ligand",1 µM,75%
Cc1c[nH]c2nccc(Oc3c(F)cc(Nc4cc(Cl)nc(N)n4)cc3F)c12,"cell-free assay, competition with immobilised ligand",0.1 µM,82%
C=CC(=O)N1CCC(C(=O)NCC(=O)N2CCN(c3nc(-c4cnc(N)nc4C(F)F)nc(N4CCOCC4)n3)CC2)CC1,"binding, competition with immobilised ligand",1 µM,89%
N[C@@H]1CCN(c2nccc(-c3cnn4ncccc34)n2)C1,binding,1 µM,100%
O=C(N1CCS(=O)(=O)CC1)N1C[C@H](c2ccc(OC(F)(F)F)cc2)C[C@H](c2nc(C3CC3)no2)C1,"cell-free assay, competition with immobilised ligand",1 µM,100%
O=C(c1ccc(Nc2ncc(Cl)c(-c3cc4ccccc4s3)n2)cc1)N1CCC(N2CCCC2)CC1,"binding, competition with immobilised ligand",1 µM,39%
CN(C)c1nccc(-c2cnn3ncccc23)n1,binding,1 µM,96%
O=C1CCc2cc(Nc3cc(OC4CCOCC4)c([N+](=O)[O-])cc3Cl)ccc2N1,"cell-free assay, competition with immobilised ligand",1 µM,86%
